Data reported in ChEMBL document CHEMBL3351959, “Antinociceptive and antidepressant-like action of endomorphin-2 analogs with proline surrogates in position 2” (Bioorg Med Chem, 2014).
Calls of active or inactive are those of the source.

Legend:
Mus musculus [1] = assay: Antinociceptive activity in mouse assessed as inhibition of EM-2-induced jumping at 1 ug, icv by hot-plate test; type: functional, organism-based
[2] = biological target: Kappa-type opioid receptor (Cavia porcellus, UniProt P41144); assay: Displacement of [3H]nor-BNI from KOR in guinea pig brain membranes; type: cell membranes, Membrane
Sequence of Kappa-type opioid receptor (P41144 whole entry): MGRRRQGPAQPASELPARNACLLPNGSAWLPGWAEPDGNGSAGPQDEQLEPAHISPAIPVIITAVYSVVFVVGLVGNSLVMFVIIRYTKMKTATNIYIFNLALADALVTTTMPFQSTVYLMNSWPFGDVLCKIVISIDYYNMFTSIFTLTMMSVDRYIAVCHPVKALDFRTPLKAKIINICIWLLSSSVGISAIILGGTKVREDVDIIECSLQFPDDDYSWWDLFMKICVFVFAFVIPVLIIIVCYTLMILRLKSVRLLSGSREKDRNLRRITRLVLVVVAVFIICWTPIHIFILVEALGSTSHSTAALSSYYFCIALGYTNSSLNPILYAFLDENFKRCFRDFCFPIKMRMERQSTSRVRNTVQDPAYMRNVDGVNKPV

[3] = Half life in rat brain homogenate by RP-HPLC analysis; type: ADME, tissue-based
How it was run: (§1)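 Peptides are incubated at 37 °C with rat brain homogenate as the protease source. Samples taken at 0, 7.5, 15, 22.5, 30 and 60 min are analysed by RP-HPLC to derive the degradation rate constant k and the half-life. Three independent experiments in duplicate; mean ± SEM.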

Rattus norvegicus [4] = organism: Rattus norvegicus; assay: Selectivity ratio of IC50 for DOR in rat brain membranes to IC50 for MOR in rat brain membranes; type: cell membranes
How it was run: (§2)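 Competitive binding on rat brain membranes: displacement of [³H]DAMGO (MOR) or [³H][Ile5,6]deltorphin-2 (DOR), reported as IC50. Three independent experiments, each run in duplicate, given as mean ± SEM. The DOR/MOR ratio is calculated from these IC50 values.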

Mus musculus [5] = assay: Antidepressant activity in mouse assessed as reduction in immobility time at 3 ug, icv measured 10 mins post-dose by tail suspension test; type: functional, organism-based
How it was run: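 Tail suspension: mice held 20 min beforehand in small individual cages. Ten minutes after an icv injection of vehicle or peptide (3 µg/animal), each mouse is suspended by the tail with adhesive tape and immobility is recorded. 10 mice per group.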

[6] = biological target: Delta-type opioid receptor (Rattus norvegicus, UniProt P33533); assay: Displacement of [3H](Ile5,6)deltorphin-2 from DOR in rat brain membranes; type: cell membranes, Membrane; how it was run: as §2
Sequence of Delta-type opioid receptor (P33533 whole entry): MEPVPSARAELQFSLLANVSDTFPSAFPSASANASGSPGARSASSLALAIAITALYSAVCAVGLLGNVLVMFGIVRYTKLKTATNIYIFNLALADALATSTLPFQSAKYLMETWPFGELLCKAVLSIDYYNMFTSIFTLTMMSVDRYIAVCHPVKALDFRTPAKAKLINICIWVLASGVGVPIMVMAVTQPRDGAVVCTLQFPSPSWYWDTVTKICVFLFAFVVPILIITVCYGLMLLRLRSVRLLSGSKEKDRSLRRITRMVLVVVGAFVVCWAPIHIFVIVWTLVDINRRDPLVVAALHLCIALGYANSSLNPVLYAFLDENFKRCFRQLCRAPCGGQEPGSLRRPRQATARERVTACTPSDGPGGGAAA

Mus musculus [7] = assay: Antidepressant activity in mouse assessed as reduction in immobility time at 3 ug, icv measured 10 mins post-dose by forced swim test; type: functional, organism-based
How it was run: (§3)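 Mice given a vehicle or peptide icv, then 20 min before testing kept in small individual cages at 22 ± 1 °C. The test begins 10 min after injection: groups of four swim for 6 min in Plexiglas cylinders (14 cm internal diameter) holding water at 22 ± 1 °C to 12 cm depth. Total immobility is scored by an automated system. Dose range 0.3–10 µg/animal; 10 mice per group.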

Mus musculus [8] = assay: Toxicity in mouse assessed as increase in immobility time at >3 ug, icv by forced swim test; type: organism-based; details: in vivo, icv_or_intrathecal
Mus musculus [9] = assay: Antinociceptive activity in mouse assessed as inhibition of EM-2-induced jumping at 3 ug, icv by hot-plate test; type: functional, organism-based
How it was run: (§4)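 Hot-plate test in mice. Peptides are dissolved in DMSO, diluted with saline and given icv into the left ventricle (0.1–10 µg/animal). The read-out is latency to jumping, expressed as %MPE = (test − control latency)/(cut-off − control latency) × 100, with a 240 s cut-off. 10 mice per group.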

Rattus norvegicus [10] = organism: Rattus norvegicus; assay: Selectivity ratio of IC50 for KOR in guinea pig brain membranes to IC50 for MOR in rat brain membranes; type: cell membranes
How it was run: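 Ratio of the KOR IC50, from displacement of [³H]nor-BNI in guinea pig brain membranes, to the MOR IC50, from displacement of [³H]DAMGO in rat brain membranes. Three independent experiments in duplicate.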

Brain = assay: Stability in rat brain homogenate assessed as degradation rate constant measured up to 60 mins by RP-HPLC analysis; type: ADME, tissue-based; details: 1 h; how it was run: as §1
Mu-type opioid receptor = Mu-type opioid receptor (Rattus norvegicus, UniProt P33535); assay: Displacement of [3H]DAMGO from MOR in rat brain membranes; type: cell membranes, Membrane; how it was run: as §2
Sequence of Mu-type opioid receptor (P33535 whole entry): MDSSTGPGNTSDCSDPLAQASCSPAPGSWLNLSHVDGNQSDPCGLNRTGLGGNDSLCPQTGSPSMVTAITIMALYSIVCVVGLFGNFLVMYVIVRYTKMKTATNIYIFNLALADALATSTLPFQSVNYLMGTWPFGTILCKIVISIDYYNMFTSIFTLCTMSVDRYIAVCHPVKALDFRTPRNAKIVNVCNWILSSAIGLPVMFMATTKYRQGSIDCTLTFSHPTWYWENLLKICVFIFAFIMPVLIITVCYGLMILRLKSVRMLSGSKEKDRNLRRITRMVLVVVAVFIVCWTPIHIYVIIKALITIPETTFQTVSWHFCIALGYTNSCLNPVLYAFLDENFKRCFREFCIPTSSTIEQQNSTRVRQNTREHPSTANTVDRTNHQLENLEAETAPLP

Mus musculus [11] = assay: Toxicity in mouse assessed as mortality at >3 ug, icv; type: organism-based; details: in vivo, icv_or_intrathecal
Mus musculus [12] = assay: Antinociceptive activity in mouse assessed as inhibition of EM-2-induced jumping at 3 ug, icv co-administered with naltrindole by hot-plate test; type: functional, organism-based
How it was run: (§5)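 Hot-plate jumping latency in mice given the peptide at 3 µg/animal icv together with β-FNA (1 µg/animal), naltrindole (1 µg/animal) or nor-BNI (5 µg/animal, per the figure legend). Result is expressed as %MPE with a 240 s cut-off; 10 mice per group; one-way ANOVA with Student–Newman–Keuls.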

Mus musculus [13] = assay: Antinociceptive activity in icv dosed mouse assessed as inhibition of EM-2-induced jumping by hot-plate test; type: functional, organism-based; how it was run: as §4
Mus musculus [14] = assay: Antidepressant activity in mouse assessed as reduction in immobility time at 3 ug, icv co-administered with naltrindole measured 10 mins post-dose by forced swim test; type: functional, organism-based
How it was run: (§6)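 Forced swim test in mice with the peptide at 3 µg/animal icv, co-injected with β-FNA (1 µg/animal), naltrindole (1 µg/animal) or nor-BNI (5 µg/animal). Swim starts 10 min after injection; 6-min session in water at 22 ± 1 °C; automated scoring of total immobility; 10 mice per group.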

Mus musculus [15] = assay: Antinociceptive activity in mouse assessed as inhibition of EM-2-induced jumping at 3 ug, icv co-administered with beta-funaltrexamine by hot-plate test; type: functional, organism-based; how it was run: as §5
Mus musculus [16] = assay: Antidepressant activity in mouse assessed as reduction in immobility time at 3 ug, icv co-administered with beta-funaltrexamine measured 10 mins post-dose by forced swim test; type: functional, organism-based; how it was run: as §6
Mus musculus [17] = assay: Antinociceptive activity in mouse assessed as inhibition of EM-2-induced jumping at 3 ug, icv co-administered with nor-binaltorphimine by hot-plate test; type: functional, organism-based; how it was run: as §5
Mus musculus [18] = assay: Antidepressant activity in mouse assessed as reduction in immobility time at 3 ug, icv co-administered with nor-binaltorphimine measured 10 mins post-dose by forced swim test; type: functional, organism-based; how it was run: as §6
Mus musculus [19] = assay: Antidepressant-like activity in mouse assessed as horizontal locomotor activity at 3 ug, icv measured […] post-dose by locomotor activity assay; type: organism-based; details: in vivo, icv_or_intrathecal, 20 min
Mus musculus [20] = assay: Antidepressant activity in icv dosed mouse assessed as reduction in immobility time measured 10 mins post-dose by forced swim test; type: functional, organism-based; how it was run: as §3
Mus musculus [21] = assay: Antidepressant activity in mouse assessed as reduction in immobility time at 3 to 10 ug, icv measured 10 mins post-dose by forced swim test; type: functional, organism-based; how it was run: as §3

Structure (SMILES) | inhibition (Mus musculus [1]) | IC50 [2] [nM] | half-life [3] [min] | Ratio IC50 (Rattus norvegicus [4]) | Activity (Mus musculus [5]) | IC50 [6] [nM] | Ratio IC50 (Rattus norvegicus [10]) | K (Brain) [min⁻¹] | IC50 (Mu-type opioid receptor) [nM] | further results
Oc1ccc2c3c1O[C@H]1c4[nH]c5ccccc5c4C[C@@]4(O)[C@@H](C2)N(CC2CC2)CC[C@]314 | inactive |  |  |  |  |  |  |  |  | 
COC(=O)/C=C/C(=O)N[C@@H]1CC[C@@]2(O)[C@H]3Cc4ccc(O)c5c4[C@@]2(CCN3CC2CC2)[C@H]1O5 | inactive |  |  |  |  |  |  |  |  | 
NC(=O)[C@H](Cc1ccccc1)NC(=O)[C@H](Cc1ccccc1)NC(=O)[C@@H]1CN(C(=O)[C@@H](N)Cc2ccc(O)cc2)C[C@H]1c1ccccc1 (mixture of isomers) |  | > 1000 | 38.3 | > 1000 | inactive | > 1000 | > 1000 | 0.018 | 2.91 | Activity (Mus musculus [7]): inactive; Activity (Mus musculus [8]): Toxic; inhibition (Mus musculus [9]): inactive; Activity (Mus musculus [11]): Toxic
Oc1ccc2c3c1O[C@H]1c4[nH]c5c(c4C[C@@]4(O)[C@@H](C2)N(CC2CC2)CC[C@]314)C[C@@]1(O)[C@H]2Cc3ccc(O)c4c3[C@@]1(CCN2CC1CC1)[C@H]5O4 | inactive |  |  |  |  |  |  |  |  | 
NC(=O)[C@H](Cc1ccccc1)NC(=O)[C@H](Cc1ccccc1)NC(=O)[C@H]1CN(C(=O)[C@@H](N)Cc2ccc(O)cc2)C[C@@H]1c1ccccc1 (mixture of isomers) |  | 27.1 | 32.5 | 10.7 | Active | 9.06 | 31.9 | 0.0212 | 0.85 | inhibition (Mus musculus [12]): Active; inhibition (Mus musculus [13]): Dose-dependent effect; Activity (Mus musculus [14]): inactive; inhibition (Mus musculus [15]): inactive; Activity (Mus musculus [16]): Active; inhibition (Mus musculus [17]): Active; Activity (Mus musculus [18]): inactive; Activity (Mus musculus [19]): Non-toxic; Activity (Mus musculus [20]): Dose-dependent effect; Activity (Mus musculus [21]): Active
NC(=O)[C@H](Cc1ccccc1)NC(=O)[C@H](Cc1ccccc1)NC(=O)[C@@H]1CCCN1C(=O)[C@@H](N)Cc1ccc(O)cc1 [ENDOMORPHIN 2] |  |  | 6 |  |  |  |  |  |  | 
